This is an account of results in ChEMBL document CHEMBL3232963, “Discovery of a potent and selective α3β4 nicotinic acetylcholine receptor antagonist from an α-conotoxin synthetic combinatorial library” (J Med Chem, 2014).

Holding throughout (type): cell-based
Assay [1] has as its target T1, Neuronal acetylcholine receptor; alpha3/beta4 (Homo sapiens, UniProt P30926+P32297). In words: Inhibition of human alpha3beta4 nAChR expressed in Xenopus laevis oocytes by two-electrode voltage clamp technique.
Assay [2] deals with Neuronal acetylcholine receptor; alpha3/beta4 (Rattus norvegicus) (UniProt P04757+P12392). The assay is described as follows: Antagonist activity at rat alpha3beta4 nAChR expressed in HEK293 cells assessed as inhibition of epibatadine-induced effect at 10 uM after 30 mins by fluorescent membrane potential assay relative to mecamylamine. A digest of the protocol:
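Rat α3β4 nAChR stably expressed in HEK293 cells; crude, SPE-desalted individual peptides tested at 10 μM in HBSS with membrane potential blue dye, 30 min at 37 °C. Fluorescence change read after epibatidine (0.1 μM). Percent inhibition set against 10 μM mecamylamine taken as 100%.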

Assay [3] addresses T2, Neuronal acetylcholine receptor; alpha3/beta4 (Rattus norvegicus, UniProt P04757+P12392). In words: Displacement of [3H]epibatadine from rat alpha3beta4 nAChR expressed in HEK293 cells after 2 hrs by betaplate counting analysis. A digest of the protocol:
(§1)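 Membranes from HEK293 cells stably expressing α3β4 or α4β2 nAChR, homogenised in 50 mM Tris pH 7.4 and washed by centrifugation. Incubated 2 h at room temperature with peptide and 0.31 nM [3H]epibatidine; filtered on PEI-soaked glass fibre, counted. Nonspecific binding with 0.1 μM unlabeled epibatidine. Ki by Cheng–Prusoff from IC50.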

Assay [4] addresses Neuronal acetylcholine receptor; alpha3/beta2 (Rattus norvegicus, UniProt P04757+P12390). In words: Antagonist activity at rat alpha3beta2 nAChR expressed in HEK293 cells assessed as inhibition of epibatadine-induced effect after 30 mins by fluorescent membrane potential assay. A digest of the protocol:
(§2)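 Stably transfected HEK293 lines (KXα3β4R2, KXα3β2R2, KXα4β2R2; rat subunits) grown in DMEM/10% FBS with G-418, plated 24 h before assay. Cells washed with HBSS, peptide added, then membrane potential blue dye, 30 min at 37 °C. Fluorescence (ex 565/em 530 nm) read up to 60 s after epibatidine to 0.1 μM. IC50 from maximal responses across concentrations; n = 4.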

Assay [5] deals with Neuronal acetylcholine receptor subunit alpha-7 (Homo sapiens) (UniProt P36544). In words: Inhibition of alpha7 nAChR (unknown origin) expressed in Xenopus laevis oocytes assessed as inhibition of acetylcholine-evoked current at 10 uM by voltage clamp technique.
Sequence of Neuronal acetylcholine receptor subunit alpha-7 (Homo sapiens) (P36544 whole entry): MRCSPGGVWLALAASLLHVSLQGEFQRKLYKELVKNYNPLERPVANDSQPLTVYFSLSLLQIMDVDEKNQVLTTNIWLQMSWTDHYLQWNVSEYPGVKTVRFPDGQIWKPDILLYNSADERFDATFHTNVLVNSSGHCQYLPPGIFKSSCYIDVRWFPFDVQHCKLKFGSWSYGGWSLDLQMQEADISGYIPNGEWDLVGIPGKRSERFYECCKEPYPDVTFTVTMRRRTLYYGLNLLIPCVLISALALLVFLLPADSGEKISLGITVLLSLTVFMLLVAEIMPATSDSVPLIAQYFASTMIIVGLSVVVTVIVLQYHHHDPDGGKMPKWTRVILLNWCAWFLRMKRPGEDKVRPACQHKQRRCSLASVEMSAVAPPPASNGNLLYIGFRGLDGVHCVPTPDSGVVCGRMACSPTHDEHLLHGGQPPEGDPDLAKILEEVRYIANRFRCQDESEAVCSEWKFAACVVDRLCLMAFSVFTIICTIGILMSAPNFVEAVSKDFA
Assay [6] deals with T2, Neuronal acetylcholine receptor; alpha3/beta4. The assay is described as follows: Antagonist activity at rat alpha3beta4 nAChR expressed in HEK293 cells assessed as inhibition of epibatadine-induced effect after 30 mins by fluorescent membrane potential assay. In outline:
as §2

The target in assay [7] is Neuronal acetylcholine receptor; alpha4/beta2 (Rattus norvegicus, UniProt P09483+P12390). The assay is described as follows: Antagonist activity at rat alpha4beta2 nAChR expressed in HEK293 cells assessed as inhibition of epibatadine-induced effect after 30 mins by fluorescent membrane potential assay. In outline: as §2
Sequence of Neuronal acetylcholine receptor; alpha4/beta2 (P09483 whole entry): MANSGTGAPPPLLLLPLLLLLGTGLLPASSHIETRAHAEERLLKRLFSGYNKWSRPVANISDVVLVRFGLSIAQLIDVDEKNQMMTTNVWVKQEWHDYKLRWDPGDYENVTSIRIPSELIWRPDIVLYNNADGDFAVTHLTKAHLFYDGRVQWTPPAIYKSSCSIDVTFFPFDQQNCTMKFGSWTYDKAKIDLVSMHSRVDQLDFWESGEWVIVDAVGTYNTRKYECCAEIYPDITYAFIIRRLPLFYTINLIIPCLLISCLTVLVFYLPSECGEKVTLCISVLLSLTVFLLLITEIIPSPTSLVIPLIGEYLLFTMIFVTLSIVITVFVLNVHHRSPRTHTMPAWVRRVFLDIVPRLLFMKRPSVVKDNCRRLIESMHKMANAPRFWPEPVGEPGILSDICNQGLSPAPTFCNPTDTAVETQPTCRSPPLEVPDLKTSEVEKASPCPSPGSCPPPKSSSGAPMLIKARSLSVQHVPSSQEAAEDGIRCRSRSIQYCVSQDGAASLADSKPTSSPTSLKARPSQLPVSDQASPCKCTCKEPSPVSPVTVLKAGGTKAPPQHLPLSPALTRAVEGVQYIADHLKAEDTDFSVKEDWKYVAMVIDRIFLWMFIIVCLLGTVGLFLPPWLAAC
Sequence of Neuronal acetylcholine receptor; alpha4/beta2 (P12390 whole entry): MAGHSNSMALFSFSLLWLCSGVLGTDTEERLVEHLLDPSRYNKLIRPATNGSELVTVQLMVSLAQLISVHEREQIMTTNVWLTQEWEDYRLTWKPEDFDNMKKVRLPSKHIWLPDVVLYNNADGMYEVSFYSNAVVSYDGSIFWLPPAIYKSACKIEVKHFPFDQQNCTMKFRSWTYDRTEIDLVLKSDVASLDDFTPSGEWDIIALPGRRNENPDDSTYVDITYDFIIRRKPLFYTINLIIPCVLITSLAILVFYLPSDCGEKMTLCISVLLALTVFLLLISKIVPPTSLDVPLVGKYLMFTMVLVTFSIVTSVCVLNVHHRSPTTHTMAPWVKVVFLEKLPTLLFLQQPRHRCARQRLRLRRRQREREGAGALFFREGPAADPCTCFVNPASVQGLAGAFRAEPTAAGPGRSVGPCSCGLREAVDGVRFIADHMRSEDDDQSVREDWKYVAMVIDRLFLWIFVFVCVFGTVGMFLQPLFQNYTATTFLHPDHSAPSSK
Assay [8] addresses Neuronal acetylcholine receptor; alpha4/beta2 (Rattus norvegicus) (UniProt P09483+P12390). In words: Displacement of [3H]epibatadine from rat alpha4beta2 nAChR expressed in HEK293 cells up to 10 uM after 2 hrs by betaplate counting analysis. In outline:
as §1

The species entered for a further assay is Homo sapiens. The assay is described as follows: Selectivity for alpha3beta4 nAChR (unknown origin) expressed in Xenopus laevis oocytes over alpha3beta2 nAChR (unknown origin) expressed in Xenopus laevis oocytes.
Assay [9] addresses T1, Neuronal acetylcholine receptor; alpha3/beta4. The assay is described as follows: Inhibition of alpha3beta4 nAChR (unknown origin) expressed in Xenopus laevis oocytes assessed as inhibition of acetylcholine-evoked current by voltage clamp technique. In outline: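 Oocytes expressing α3 chimera/β4 nAChR, voltage-clamped at ~22 °C. Concentrations below 1 μM perfused, with 1 s ACh pulses every 1 min; 1 μM and above given as a 5 min static bath. Lowest concentration tested 10 nM. IC50 from a concentration–response curve with top and bottom fixed at 100 and 0; n = 3–5 oocytes per concentration.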

The target of assay [10] is Neuronal acetylcholine receptor; alpha3/beta2 (Homo sapiens) (UniProt P17787+P32297). The assay is described as follows: Inhibition of alpha3beta2 nAChR (unknown origin) expressed in Xenopus laevis oocytes assessed as inhibition of acetylcholine-evoked current up to 10 uM by voltage clamp technique.
The target of assay [11] is T1, Neuronal acetylcholine receptor; alpha3/beta4. In words: Inhibition of alpha3beta4 nAChR (unknown origin) expressed in Xenopus laevis oocytes assessed as inhibition of acetylcholine-evoked current at 10 uM by voltage clamp technique.

Calls of active or inactive are those of the source. The rule behind the calls is not given here. Bridge positions count the residues as written; N and C are the ends. Square brackets hold non-standard residues; d marks the D form. Peptide text beside a SMILES is read from it. Nle = CCCC[C@H](N)C(=O)O; Nva = CCC[C@H](N)C(=O)O; Abu = CC[C@H](N)C(=O)O

T2 sequence (P04757 whole entry): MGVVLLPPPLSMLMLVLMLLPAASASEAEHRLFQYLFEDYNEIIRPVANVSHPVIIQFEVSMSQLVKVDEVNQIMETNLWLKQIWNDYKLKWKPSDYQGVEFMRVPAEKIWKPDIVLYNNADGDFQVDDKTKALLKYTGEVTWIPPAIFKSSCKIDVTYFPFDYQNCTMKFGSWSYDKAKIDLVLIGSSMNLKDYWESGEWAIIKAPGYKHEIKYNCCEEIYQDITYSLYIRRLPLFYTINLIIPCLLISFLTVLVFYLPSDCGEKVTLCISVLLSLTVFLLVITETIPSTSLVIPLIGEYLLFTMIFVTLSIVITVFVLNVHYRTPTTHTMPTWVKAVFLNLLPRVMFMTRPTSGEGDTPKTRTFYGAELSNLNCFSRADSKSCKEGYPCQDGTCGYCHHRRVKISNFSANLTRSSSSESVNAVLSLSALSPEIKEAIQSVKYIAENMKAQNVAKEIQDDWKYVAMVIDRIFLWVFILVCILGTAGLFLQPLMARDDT
T2 sequence (P12392 whole entry): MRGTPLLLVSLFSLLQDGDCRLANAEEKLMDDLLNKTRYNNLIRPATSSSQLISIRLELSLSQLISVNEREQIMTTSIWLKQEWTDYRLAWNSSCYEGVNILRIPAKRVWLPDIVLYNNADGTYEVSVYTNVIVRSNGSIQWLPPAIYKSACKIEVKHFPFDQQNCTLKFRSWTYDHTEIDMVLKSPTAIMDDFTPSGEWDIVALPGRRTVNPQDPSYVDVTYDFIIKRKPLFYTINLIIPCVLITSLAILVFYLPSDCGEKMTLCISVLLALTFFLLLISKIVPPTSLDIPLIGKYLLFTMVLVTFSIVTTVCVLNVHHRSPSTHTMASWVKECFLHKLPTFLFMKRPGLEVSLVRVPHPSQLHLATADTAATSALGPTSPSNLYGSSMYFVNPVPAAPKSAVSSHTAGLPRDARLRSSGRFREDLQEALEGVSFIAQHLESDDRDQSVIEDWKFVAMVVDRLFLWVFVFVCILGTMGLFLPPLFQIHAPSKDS
Sequence of Neuronal acetylcholine receptor; alpha3/beta2 (P04757 whole entry): as the sequence (P04757 whole entry) above
Sequence of Neuronal acetylcholine receptor; alpha3/beta2 (P12390 whole entry): as the sequence (P12390 whole entry) above
T1 sequence (P30926 whole entry): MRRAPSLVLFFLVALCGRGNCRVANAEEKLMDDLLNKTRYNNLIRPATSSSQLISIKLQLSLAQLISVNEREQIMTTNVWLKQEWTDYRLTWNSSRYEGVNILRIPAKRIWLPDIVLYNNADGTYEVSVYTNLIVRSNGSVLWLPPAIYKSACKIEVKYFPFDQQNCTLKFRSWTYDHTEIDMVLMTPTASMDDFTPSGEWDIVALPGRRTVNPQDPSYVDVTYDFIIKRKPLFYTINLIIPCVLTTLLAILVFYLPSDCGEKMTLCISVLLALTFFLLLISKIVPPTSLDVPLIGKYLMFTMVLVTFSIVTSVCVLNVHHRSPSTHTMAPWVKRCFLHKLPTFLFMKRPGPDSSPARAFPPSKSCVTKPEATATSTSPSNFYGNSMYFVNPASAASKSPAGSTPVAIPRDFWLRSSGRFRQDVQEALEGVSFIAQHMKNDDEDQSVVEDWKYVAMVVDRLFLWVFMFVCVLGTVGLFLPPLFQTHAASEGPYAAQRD
T1 sequence (P32297 whole entry): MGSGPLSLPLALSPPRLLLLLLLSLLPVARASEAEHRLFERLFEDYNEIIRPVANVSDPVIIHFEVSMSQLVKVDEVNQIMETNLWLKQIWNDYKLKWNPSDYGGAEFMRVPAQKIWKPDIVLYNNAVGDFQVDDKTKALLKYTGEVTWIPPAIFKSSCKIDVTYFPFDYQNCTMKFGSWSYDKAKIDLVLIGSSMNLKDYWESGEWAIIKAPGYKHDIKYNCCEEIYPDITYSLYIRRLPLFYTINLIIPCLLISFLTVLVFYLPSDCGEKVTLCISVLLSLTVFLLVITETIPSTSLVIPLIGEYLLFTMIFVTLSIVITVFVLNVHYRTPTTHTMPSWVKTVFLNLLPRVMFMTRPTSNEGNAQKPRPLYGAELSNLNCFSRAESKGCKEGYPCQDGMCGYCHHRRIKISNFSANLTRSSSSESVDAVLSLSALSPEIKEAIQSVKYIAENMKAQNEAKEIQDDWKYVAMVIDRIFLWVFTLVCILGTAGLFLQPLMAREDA

`CC[C@H](C)[C@@H]1NC(=O)[C@H](Cc2cnc[nH]2)NC(=O)[C@H](CCC(N)=O)NC(=O)[C@H](CC(N)=O)NC(=O)[C@H](CC(N)=O)NC(=O)CNC(=O)[C@H](C)NC(=O)[C@@H]2CSSC[C@H](NC(=O)CN)C(=O)N[C@@H](CSSC[C@@H](C(=O)O)NC1=O)C(=O)N[C@@H](CO)C(=O)N[C@@H](Cc1cnc[nH]1)C(=O)N1CCC[C@H]1C(=O)N[C@@H](C)C(=O)N2`: 755 nM corresponded to half-maximal inhibition in [1] (IC50).
`CCC[C@@H]1NC(=O)[C@H](CC)NC(=O)[C@H](Cc2ccccc2)NC(=O)[C@@H]2CSSC[C@H](NC(=O)CN)C(=O)N[C@@H](CSSC[C@@H](C(=O)O)NC(=O)[C@H](Cc3ccc(O)cc3)NC1=O)C(=O)N[C@@H](CO)C(=O)N[C@@H](Cc1cnc[nH]1)C(=O)N1CCC[C@H]1C(=O)N1CCC[C@H]1C(=O)N2` (H-GCCSHPPCF[Abu][Nva]YC-OH; disulfide 2-8, 3-13): the inhibition is 92.6% in assay [2] and 49.8% in assay [5]. In assay [3], this compound yielded a Ki of 794 nM. In addition, the IC50 in assay [4] was greater than 10000 nM; in [6], 298 nM; in assay [7], greater than 10000 nM. Further, the result in assay [8] was inactive.
Turning to `CCC[C@@H]1NC(=O)[C@H](CC)NC(=O)[C@H](Cc2ccccc2)NC(=O)[C@@H]2CSSC[C@H](NC(=O)CN)C(=O)N[C@@H](CSSC[C@@H](C(=O)O)NC(=O)[C@H](Cc3ccc(O)cc3)NC1=O)C(=O)N[C@@H](CO)C(=O)N[C@@H](Cc1cnc[nH]1)C(=O)N1CCC[C@H]1C(=O)N[C@@H](CC)C(=O)N2` (H-GCCSHP[Abu]CF[Abu][Nva]YC-OH; disulfide 2-8, 3-13), the inhibition was 109% in [2], “Dose-dependent effect” in assay [9] and 75% in assay [11]. The Ki in [3] came out at 270 nM. For the same compound, in the assay listed under Homo sapiens, the Selectivity ratio was greater than 1000. In addition, the inhibition result in [10] and in [5] was “inactive” throughout. Also, the IC50 in [4] is greater than 10000 nM; in [6] it was 183 nM; in assay [7], greater than 10000 nM. In addition, in assay [8], the outcome was inactive.
As for `CCCC[C@@H]1NC(=O)[C@H](CO)NC(=O)[C@@H]2CSSC[C@@H](C(=O)O)NC(=O)[C@H](Cc3ccc(O)cc3)NC(=O)[C@H](CCC)NC(=O)[C@H](CC)NC(=O)[C@H](Cc3ccccc3)NC(=O)[C@H](CSSC[C@H](NC(=O)CN)C(=O)N2)NC(=O)[C@@H]2CCCN2C(=O)[C@@H]2CCCN2C1=O` (H-GCCS[Nle]PPCF[Abu][Nva]YC-OH; disulfide 2-8, 3-13), the inhibition in assay [2] turned out to be 96.4%. In addition, the Ki in [3] is 1110 nM. In addition, the IC50 is greater than 10000 nM in assay [4], 345 nM in assay [6] and greater than 10000 nM in assay [7]. For the same compound, the inhibition result in assay [5] was “inactive”. The result in [8] was inactive.
Consider `CCCC[C@@H]1NC(=O)[C@H](CO)NC(=O)[C@@H]2CSSC[C@@H](C(=O)O)NC(=O)[C@H](Cc3ccc(O)cc3)NC(=O)[C@H](CCC)NC(=O)[C@H](CC)NC(=O)[C@H](Cc3ccccc3)NC(=O)[C@H](CSSC[C@H](NC(=O)CN)C(=O)N2)NC(=O)[C@H](CC)NC(=O)[C@@H]2CCCN2C1=O` (H-GCCS[Nle]P[Abu]CF[Abu][Nva]YC-OH; disulfide 2-8, 3-13), for which the inhibition in assay [2] is 104%. Besides, in assay [3], the Ki worked out at 980 nM. For the same compound, the IC50 in assay [4] is greater than 10000 nM; in assay [6], 320 nM; in assay [7], greater than 10000 nM. The inhibition entry in assay [5] is “inactive”. Besides, the outcome in assay [8] was inactive.
